High-throughput results from PubChem.
In the library only some 12% were active in any assay of this set; here they are far more common.
RAM inhibit = blocks the yeast RAM network; S. cerevisiae dse1pr::URA3 reporter, 5-FOA growth OD615, 2 d; analog-sensitive cbk1-as2 kinase mutant strain; inhibition, % at 50 µM; actives 1.8% (n = 190,000); AID 868;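 active means inhibition above a set limit, 3 SD over mean compound inhibition, cut at about 8.4% in these data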;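 further: inhibition rescues growth on 5-FOA so higher OD means more RAM inhibition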
WT yeast gro inh = growth inhibition of WT yeast, mitochondrial fusion screen; mitochondrial fusion phenotypic screen, WT strain; inhibition, % at 10 µM; actives 2.1% (n = 190,000); AID 1362; in the data active means inhibition above about 58%; tested in S. cerevisiae
Lmaj promast = Leishmania major promastigote growth inhibition; Leishmania major promastigotes, resazurin fluorescence viability; inhibition, % at 10 µM; actives 9% (n = 200,000); AID 1063; in the data active means inhibition above about 50%;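 further: promastigotes grown with compound for 44 hours at 28 °C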
ABCG2 inh = human ABCG2 inhibition, ABCB1 as counter-screen | Q9UNQ0 | actives 0.1% (n = 190,000) | inhibition, % at 6.6 µM | IgMXP3 cells, JC-1 efflux, flow cytometry | AID 1325;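 active means inhibition above 80%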
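Test system: IgMXP3 (ABCG2) plus far-red-tagged CCRF-Adr (ABCB1) cells / Amount: 3 million cells/mL in well / Reagent: JC-1 transporter substrate / Timing: 10 min compound exposure, 25 °C / Signal: flow cytometry, 530 nm JC-1 signal / Read-out: percent efflux inhibition, scaled nicardipine 100% to DMSO 0% / Benchmarks: nicardipine as high control, DMSO as low control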
ABCB1 inh = human ABCB1 inhibition, ABCG2 as counter-screen; P08183; CCRF-Adr cells, JC-1 efflux, flow cytometry; inhibition, % at 6.6 µM; actives 0.067% (n = 190,000); AID 1326; in the data active means inhibition above about 40%;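 further: higher value means more JC-1 retained so stronger ABCB1 efflux block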
Target sequence (P08183 whole entry, looked up): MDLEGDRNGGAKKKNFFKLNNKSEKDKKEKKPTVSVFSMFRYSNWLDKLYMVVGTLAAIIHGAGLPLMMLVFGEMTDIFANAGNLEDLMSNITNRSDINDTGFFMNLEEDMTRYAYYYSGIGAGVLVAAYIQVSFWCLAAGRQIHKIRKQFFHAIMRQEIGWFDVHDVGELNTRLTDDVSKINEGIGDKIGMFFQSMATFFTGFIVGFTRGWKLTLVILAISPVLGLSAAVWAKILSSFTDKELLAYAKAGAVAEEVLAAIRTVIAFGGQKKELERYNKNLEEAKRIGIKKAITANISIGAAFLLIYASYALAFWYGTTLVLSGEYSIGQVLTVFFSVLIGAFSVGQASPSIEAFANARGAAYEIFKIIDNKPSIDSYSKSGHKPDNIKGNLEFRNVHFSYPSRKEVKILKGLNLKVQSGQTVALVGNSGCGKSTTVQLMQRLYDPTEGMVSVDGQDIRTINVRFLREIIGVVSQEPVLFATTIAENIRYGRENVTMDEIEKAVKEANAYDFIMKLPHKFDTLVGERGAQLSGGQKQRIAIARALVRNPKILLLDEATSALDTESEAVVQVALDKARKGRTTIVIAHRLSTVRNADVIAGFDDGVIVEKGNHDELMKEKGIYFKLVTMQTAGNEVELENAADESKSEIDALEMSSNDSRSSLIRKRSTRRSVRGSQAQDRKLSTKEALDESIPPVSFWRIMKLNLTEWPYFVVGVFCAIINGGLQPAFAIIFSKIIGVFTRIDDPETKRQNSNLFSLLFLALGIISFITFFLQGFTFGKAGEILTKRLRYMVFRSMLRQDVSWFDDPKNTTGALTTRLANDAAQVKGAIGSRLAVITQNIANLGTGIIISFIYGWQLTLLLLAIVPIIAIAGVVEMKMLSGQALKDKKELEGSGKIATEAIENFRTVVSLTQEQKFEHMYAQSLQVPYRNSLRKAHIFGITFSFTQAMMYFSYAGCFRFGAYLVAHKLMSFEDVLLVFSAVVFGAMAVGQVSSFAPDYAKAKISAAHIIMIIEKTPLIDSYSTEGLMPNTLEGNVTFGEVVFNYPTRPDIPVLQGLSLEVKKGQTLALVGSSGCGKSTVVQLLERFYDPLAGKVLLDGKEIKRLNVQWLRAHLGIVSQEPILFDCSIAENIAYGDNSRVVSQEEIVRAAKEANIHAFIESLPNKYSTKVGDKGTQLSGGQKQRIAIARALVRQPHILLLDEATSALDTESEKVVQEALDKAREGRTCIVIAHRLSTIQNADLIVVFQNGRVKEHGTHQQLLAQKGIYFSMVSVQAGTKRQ
RAM efflux-def = RAM network inhibitors in efflux-deficient yeast; shares compounds with RAM inhibit; max inhibition, %; 1,200 tested, under 10 active; AID 1305; S. cerevisiae efflux-deficient reporter strain, 5-FOA growth OD615, 2 days; call rule not given here
Each line names hits and unclear results; the compound was inactive in the other large screens (follow-up assays come after a bar, where shown).

CC(C)C(c1nnnn1CCc1ccccc1)N1CCOCC1 (stereo not drawn)	none
O=C(COc1ccccc1F)Nc1nnc(-c2ccncc2)s1	none
O=C(CSc1nc2ccccc2c(=O)n1Cc1ccco1)NCc1ccccc1	none (no result: RAM inhibit, WT yeast gro inh, ABCG2 inh, ABCB1 inh)
CCCC1=C(C(=O)OCC)C(c2ccncc2)n2ncnc2N1 (stereo not drawn)	none
O=C(Nc1ccccc1Cl)c1cccc(COc2cc(Cl)ccc2Cl)c1	RAM inhibit 12 | RAM efflux-def inactive
C=CCN(CC=C)S(=O)(=O)c1ccc(NC(=O)COc2ccccc2OC)cc1	RAM inhibit 15 | RAM efflux-def inactive
CCOc1ccc(N(C)S(=O)(=O)c2ccc3[nH]cc(C(=O)NCCOC)c(=O)c3c2)cc1	RAM inhibit 13.8 | RAM efflux-def inactive
Cc1c(C(=O)N2CCc3ccccc3C2)oc2ccc(S(=O)(=O)N3CC(C)CC(C)C3)cc12 (stereo not drawn)	RAM inhibit 12 | RAM efflux-def inactive
C=CCN=C1CCCc2c1[nH]c1ccc(C)cc21	none
COc1ccccc1-c1nc2cc3ccccc3cc2nc1-c1ccccc1	RAM inhibit 10.8
CCOC(=O)c1oc2ccc(/C=N/O)c(Cl)c2c1C	none
O=C(CSc1ccc(Cl)cc1)N1CCN(c2ccc(Cl)cc2[N+](=O)[O-])CC1	RAM inhibit 13.4 | RAM efflux-def inactive
COCCCNc1nc(SCc2ccccc2)nc2sc3c(c12)CCC3	RAM inhibit 16 | RAM efflux-def inactive
O=C(Nc1ccc(O)cc1)c1cccc(Oc2ccc([N+](=O)[O-])cc2)c1	none
COc1ccc(C(=O)NCC(=O)OCc2cccc(Br)c2)cc1	RAM inhibit 13 | RAM efflux-def inactive
O=C1CCC(/C=C/c2ccccc2)=NN1Cc1ccc(Cl)c(Cl)c1	RAM inhibit 13 | RAM efflux-def inactive
CCc1nnc(NC(=O)C2Cc3ccccc3CN2S(=O)(=O)c2c(C)c(C)cc(C)c2C)s1 (stereo not drawn)	none
O=C(c1ccccc1)N1CCN(C(=O)c2cc3ccccc3o2)CC1	none
O=C(CCC(=O)N/N=C/c1ccccc1O)NCc1ccccc1	none
O=C1OCCC1Sc1nnc(-c2ccc(F)cc2)n1Cc1ccccc1 (stereo not drawn)	none
COc1ccc(/C=C2\SC(=S)N(CC(=O)OCC(=O)Nc3ccc(C)cc3Cl)C2=O)cc1	RAM inhibit 13 | RAM efflux-def inactive
COc1ccccc1Nc1nc2c(C)cccc2cc1C#N	RAM inhibit 13.1 | RAM efflux-def inactive
Brc1ccccc1-c1nnc2sc(Cc3ccccc3)nn12	RAM inhibit 33 | RAM efflux-def inactive
O=C(Nc1nnc(-c2cccs2)o1)c1ccc(S(=O)(=O)N2CCOCC2)cc1	none
Cc1nn(Cc2c(Cl)cccc2Cl)c(C)c1NC(=O)Cn1nc([N+](=O)[O-])c(Cl)c1C	RAM inhibit 13 | RAM efflux-def inactive
COc1cc(C2C(N3C(=O)c4ccccc4C3=O)C(=O)N2c2cccc(C)c2)cc(OC)c1OC (stereo not drawn)	none
O=C(NCc1cccs1)c1cccnc1Cl	none
CCN(CC)CCN(Cc1cc2cc(C)ccc2[nH]c1=O)C(=S)Nc1ccccc1	none
CC(C)Cn1c(-c2ccc(C#N)cc2)nc2c1c(=O)[nH]c(=O)n2CC(C)C	none
CN1CCN(CCCNC(=O)c2ccc(Cn3c(=S)[nH]c4ccc(Br)cc4c3=O)cc2)CC1	none
CC(C)CC(=O)NC(=S)Nc1nc(-c2ccccc2)cs1	RAM inhibit 13 | RAM efflux-def inactive
O=C(CS(=O)(=O)c1c[nH]c2ccccc12)N1CCc2ccccc21	none
CCOC(=O)c1cc(-c2ccccc2)sc1NC(=O)C(C)OC(=O)c1cccnc1OCC (stereo not drawn)	RAM inhibit 12.0 | RAM efflux-def inactive
COc1ccc(/C=C2\SC(=S)N(CC(=O)OCC(=O)Nc3ccc([N+](=O)[O-])cc3OC)C2=O)cc1	RAM inhibit 18 | RAM efflux-def inactive
c1cncc(CNc2cccc(-c3nc4ccccc4[nH]3)c2)c1	Lmaj promast 67.4
N#Cc1ccc(CSc2nnc(-c3c[nH]c4ccccc34)n2-c2ccccc2)cc1	RAM inhibit 12 | RAM efflux-def inactive
CCn1nc(C)cc1C(=O)N1CCCC(C(=O)c2ccc3ccccc3c2)C1 (stereo not drawn)	none
CC(=O)OCCNc1cc(N2CCN(C)CC2)c2noc3c2c1C(=O)c1ccccc1-3	RAM inhibit 10.4
COc1ccccc1-n1cc(CN2CCCC(CO)(Cc3cccc(Cl)c3)C2)cn1 (stereo not drawn)	none
C=CCO/N=C(/C)c1c(O)c(CC)c(-c2ccccc2)n(-c2ccccc2)c1=O	RAM inhibit 13, Lmaj promast 51 | RAM efflux-def inactive
COc1ccc(C(=O)Nc2cc(OCc3ccccc3)c(Cl)cc2Cl)cc1	RAM inhibit 15 | RAM efflux-def inactive
CCS(=O)(=O)c1ccc2oc(SCC(=O)NC3CCCC(C)C3C)nc2c1 (stereo not drawn)	none
CC(=O)c1ccc(OCCCC(=O)Nc2cccc(S(=O)(=O)N(C)C)c2)cc1	Lmaj promast 58.4
CNC(=S)N1CCc2ccccc2C1	none
CCOCCCNC(=S)Nc1ccc2nc3n(c(=O)c2c1)CCCCC3	none
CCOC(=O)c1cc(C#N)c(Oc2cccc(C(F)(F)F)c2)nc1-c1ccccc1	RAM inhibit 13 | RAM efflux-def inactive
Cc1cccc2c(=O)c(Br)c(C)n(Cc3ccccc3)c12	none
CCOc1ccccc1NC(=S)NCc1ccco1	none
COC(=O)C1=C(C)N(C)C(C)=C(C(=O)OC)C1c1ccc(F)c(Br)c1	Lmaj promast 76
CC1CCCN(Cc2c(O)ccc3c(=O)c(-c4nc5ccccc5s4)c(N)oc23)C1 (stereo not drawn)	Lmaj promast 101 (no result: WT yeast gro inh)
Cc1ccc(SCC(=O)Nc2ccc(F)cc2[N+](=O)[O-])cc1C	RAM inhibit 14.6 | RAM efflux-def inactive
O=C(COC(=O)c1cc(-c2cccc(Br)c2)nc2ccccc12)NCC1CCCO1 (stereo not drawn)	RAM inhibit 15, WT yeast gro inh 71 | RAM efflux-def inactive
CCOC(=O)C1CCN(C(=O)c2ccc(N(C)S(=O)(=O)c3ccc(OC)cc3)cc2)CC1	none
CCCCCCCCCCS(=O)(=O)N/N=C/c1ccc(O)cc1	none
CC(NCc1cc(Br)ccc1OCC(=O)NCc1ccccc1)c1ccccc1 (stereo not drawn)	Lmaj promast 98
CCOC(=O)NCc1ccc(S(=O)(=O)Nc2ccccc2C)cc1	none
S=C(NC1CCCCC1)N1CCN(C/C=C/c2ccccc2)CC1	Lmaj promast 94
Clc1ccccc1CSC1=NCCCN1	none
COc1ccc2[nH]c(=O)c(C(c3nnnn3C(C)(C)C)N(Cc3ccco3)CC3CCCO3)cc2c1 (stereo not drawn)	none
